Assay results as given in ChEMBL document CHEMBL4627300, “Discovery of 1,8-naphthyridin-2-one derivative as a potent and selective sphingomyelin synthase 2 inhibitor” (Bioorg Med Chem, 2020).
Converted amounts (≈) assume the structure as drawn. The source made the active and inactive calls. The calls are words filed in the database; no cut-off is given here.

Tests used:
[1] = target: T1, Phosphatidylcholine:ceramide cholinephosphotransferase 2 (Homo sapiens, UniProt Q8NHU3); assay: Inhibition of human recombinant C-terminal FLAG-tagged SMS2 expressed in Freestyle293 cell membrane using C14-phosphatidylcholineD72 and C17-ceramide pre-incubated for 60 mins followed by incubation with substrate for 30 mins measured by RapidFire/MS assay
T1 sequence (Q8NHU3 whole entry): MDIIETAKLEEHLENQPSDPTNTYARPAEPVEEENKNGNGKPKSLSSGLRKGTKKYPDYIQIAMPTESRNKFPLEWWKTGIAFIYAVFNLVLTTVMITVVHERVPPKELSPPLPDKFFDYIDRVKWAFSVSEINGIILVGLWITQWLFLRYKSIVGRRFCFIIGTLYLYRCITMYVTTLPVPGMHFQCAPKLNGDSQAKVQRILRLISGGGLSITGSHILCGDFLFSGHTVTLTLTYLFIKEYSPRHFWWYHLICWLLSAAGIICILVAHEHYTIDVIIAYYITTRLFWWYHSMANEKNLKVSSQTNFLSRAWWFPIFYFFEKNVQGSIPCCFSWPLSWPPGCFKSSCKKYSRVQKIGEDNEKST
Method in brief: (§1)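 C-terminal FLAG-tagged full-length SMS (human SMS1, mouse SMS2, human SMS2) transiently expressed in FreeStyle293 cells for 2 days; total membranes isolated by ultracentrifugation. Enzyme (30 µg/mL) preincubated 60 min with compound, then reacted 30 min at room temperature. Buffer: KCl, 0.1% BSA, 0.03% NP-40 substitute, 1 mM DTT, 10% DMSO. Substrates: 50 µM C14-PC-D72 and 1 µM C17-ceramide. Stopped with 2-propanol/formic acid containing C17-SM internal standard. Product C17-SM-d13 measured by RapidFire SPE and positive SRM MS. % inhibition calculated from peak area ratios against vehicle and no-reaction controls.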

[2] = target: T2, Phosphatidylcholine:ceramide cholinephosphotransferase 2 (Mus musculus, UniProt Q9D4B1); assay: Inhibition of mouse recombinant C-terminal FLAG-tagged SMS2 expressed in mammalian expression system using C14-phosphatidylcholineD72 and C17-ceramide pre-incubated for 60 mins followed by incubation with substrate for 30 mins measured by RapidFire/MS assay; method in brief: as §1
T2 sequence (Q9D4B1 whole entry): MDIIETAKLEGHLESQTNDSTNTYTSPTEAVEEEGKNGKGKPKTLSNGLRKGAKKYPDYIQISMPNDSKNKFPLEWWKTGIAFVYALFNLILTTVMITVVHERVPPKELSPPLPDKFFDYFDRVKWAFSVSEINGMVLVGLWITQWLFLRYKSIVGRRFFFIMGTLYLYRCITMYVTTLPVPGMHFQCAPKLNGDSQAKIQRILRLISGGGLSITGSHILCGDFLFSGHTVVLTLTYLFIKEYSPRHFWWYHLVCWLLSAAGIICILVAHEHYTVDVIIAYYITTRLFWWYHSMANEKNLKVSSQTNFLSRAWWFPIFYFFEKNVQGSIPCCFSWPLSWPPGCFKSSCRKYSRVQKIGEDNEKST

[3] = target: T3, Phosphatidylcholine:ceramide cholinephosphotransferase 1 (Homo sapiens, UniProt Q86VZ5); assay: Inhibition of human recombinant C-terminal FLAG-tagged SMS1 expressed in mammalian expression system using C14-phosphatidylcholineD72 and C17-ceramide pre-incubated for 60 mins followed by incubation with substrate for 30 mins measured by RapidFire/MS assay; method in brief: as §1
T3 sequence (Q86VZ5 whole entry): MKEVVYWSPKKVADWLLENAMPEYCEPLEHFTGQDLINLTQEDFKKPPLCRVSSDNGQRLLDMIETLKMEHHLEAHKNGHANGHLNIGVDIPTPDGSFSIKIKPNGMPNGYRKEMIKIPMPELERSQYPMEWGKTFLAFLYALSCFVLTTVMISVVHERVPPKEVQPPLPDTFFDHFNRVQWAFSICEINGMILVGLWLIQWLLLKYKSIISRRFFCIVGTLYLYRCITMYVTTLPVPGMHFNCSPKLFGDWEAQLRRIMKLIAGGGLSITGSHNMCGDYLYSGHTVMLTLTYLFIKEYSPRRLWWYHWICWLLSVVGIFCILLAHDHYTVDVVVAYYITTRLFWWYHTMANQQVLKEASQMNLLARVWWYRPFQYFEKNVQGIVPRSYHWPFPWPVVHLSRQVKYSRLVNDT

[4] = Permeability of compound in buffer solution at pH 7.4 by PAMPA method; type: ADME; conditions: read-out: permeability
Method in brief: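 Membrane permeability measured at pH 7.4.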

[5] = Aqueous solubility of DMSO dissolved compound in buffer solution at pH 6.8 by LC-MS/MS analysis; type: physicochemical
Method in brief: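 Compound in DMSO added to aqueous buffer at pH 6.8 and incubated. Precipitate removed by filter-plate filtration; dissolved compound in filtrate quantified by LC/MS/MS.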

[6] = Cmax in KK-AY/Ta mouse at 100 mg/kg, po; type: ADME, organism-based; parameters: dose 100 mg/kg, route oral; conditions: in vivo
Method in brief: (§2)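 Single 100 mg/kg dose given orally or subcutaneously to KK-Ay/Ta mice. Plasma drug concentration followed to 24 h. […] MRT is the mean residence time.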

[7] = Drug concentration in KK-AY/Ta mouse at 100 mg/kg, sc measured upto 24 hrs; type: ADME, organism-based; conditions: in vivo, read-out: Drug uptake; method in brief: as §2
[8] = Cmax in KK-AY/Ta mouse at 100 mg/kg, sc; type: ADME, organism-based; parameters: dose 100 mg/kg, route subcutaneous; conditions: in vivo; method in brief: as §2
[9] = Drug concentration in KK-AY/Ta mouse at 100 mg/kg, po measured upto 24 hrs; type: ADME, organism-based; conditions: in vivo, read-out: Drug uptake; method in brief: as §2
[10] = Tmax in KK-AY/Ta mouse at 100 mg/kg, po; type: ADME, organism-based; conditions: in vivo; method in brief: as §2
[11] = Tmax in KK-AY/Ta mouse at 100 mg/kg, sc; type: ADME, organism-based; conditions: in vivo; method in brief: as §2
[12] = AUC (0 to 24 hrs) in KK-AY/Ta mouse at 100 mg/kg, po; type: ADME, organism-based; parameters: dose 100 mg/kg, time < 24 hr, route oral; conditions: in vivo; method in brief: as §2
[13] = AUC (0 to 24 hrs) in KK-AY/Ta mouse at 100 mg/kg, sc; type: ADME, organism-based; parameters: time < 24 hr, dose 100 mg/kg, route subcutaneous; conditions: in vivo; method in brief: as §2
[14] = MRT in KK-AY/Ta mouse at 100 mg/kg, po; type: ADME, organism-based; conditions: in vivo; method in brief: as §2
[15] = MRT in KK-AY/Ta mouse at 100 mg/kg, sc; type: ADME, organism-based; conditions: in vivo; method in brief: as §2
Mus musculus [16] = assay: In vivo inhibition of SMS2 in KK-AY/Ta mouse assessed as decrease in hepatic SM (22:00) levels at 100 mg/kg, sc qd for 7 days measured after last dosing by LC/MS analysis; type: functional, organism-based
Method in brief: (§3)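 Male KK-Ay/Ta mice, 10 weeks old, dosed orally or subcutaneously once or twice daily for 7 days; vehicle-treated controls. Livers removed under anesthesia the morning after the last dose. Tissue homogenized in isopropanol (100 mg/mL) by ball-mill and centrifuged; supernatant SM (22:0) measured by reverse-phase LC/MS.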

Mus musculus [17] = assay: In vivo inhibition of SMS2 in KK-AY/Ta mouse assessed as decrease in hepatic SM (22:00) levels at 200 mg/kg, sc bid for 7 days measured after last dosing by LC/MS analysis; type: functional, organism-based; method in brief: as §3
Mus musculus [18] = assay: In vivo inhibition of SMS2 in KK-AY/Ta mouse assessed as decrease in hepatic SM (22:00) levels at 100 mg/kg, po qd for 7 days measured after last dosing by LC/MS analysis; type: functional, organism-based; method in brief: as §3
Mus musculus [19] = assay: In vivo inhibition of SMS2 in KK-AY/Ta mouse assessed as decrease in hepatic SM (22:00) levels at 200 mg/kg, po bid for 7 days measured after last dosing by LC/MS analysis; type: functional, organism-based; method in brief: as §3
[20] = Inhibition of SMS (unknown origin); parameters: species or system Homo sapiens

Row | SMILES | IC50 [1] [nM] | IC50 [2] [nM] | IC50 [3] [nM] | Papp [4] [×10⁻⁶ cm/s] | solubility kinetic [5] [µg/mL] | further results
1 | COc1cc(CN(C)C(=O)c2c(OCCCC3CCN(C(=O)OC4(C)CC4)CC3)c3cccnc3n(C)c2=O)cc(C(F)(F)F)c1 | 45 | 2.2 | 2400 | 42.4 | 0.79 (≈ 1.23 µM) | Cmax [6]: 6500 ng/mL; concentration at 24 h [7]: 230 ng/mL; Cmax [8]: 700 ng/mL; concentration at 24 h [9]: 7 ng/mL; Tmax [10]: 0.83 h; Tmax [11]: 8 h; AUC(0-t) at 24 h [12]: 18000 ng·h/mL; AUC(0-t) at 24 h [13]: 12000 ng·h/mL; MRT [14]: 3 h; MRT [15]: 9.4 h; inhibition (Mus musculus [16]): Active; inhibition (Mus musculus [17]): Active; inhibition (Mus musculus [18]): inactive; inhibition (Mus musculus [19]): inactive
2 | COc1cc(CN(C)C(=O)c2c(OCCCC3CCN(C(=O)OC(C)(C)C)CC3)c3ccccc3n(C)c2=O)cc(OC)c1 | 91 | 19 | 19000 | 29.5 | 1.8 (≈ 2.96 µM) | 
3 | CN(Cc1cc(C(F)(F)F)cc(C(F)(F)F)c1)C(=O)c1c(OCCOCc2ccccc2)c2ccccc2n(C)c1=O | 380 | 590 | 22000 |  |  | 
4 | CN(Cc1cc(C(F)(F)F)cc(C(F)(F)F)c1)C(=O)c1c(OCCCC(F)(F)F)c2ccccc2n(C)c1=O | 120 | 240 | 25000 |  |  | 
5 | S=C(S)OC1C[C@H]2C[C@@H]1[C@H]1CCC[C@@H]21 (some centres undefined) |  |  |  |  |  | IC50 [20]: > 100000 nM
6 | CN(Cc1cc(C(F)(F)F)cc(C(F)(F)F)c1)C(=O)c1c(N2CCC(OCc3ccccc3)C2)c2ccccc2n(C)c1=O (centres undefined) | 610 | 660 | 15000 |  |  | 
7 | CN(Cc1cc(C(F)(F)F)cc(C(F)(F)F)c1)C(=O)c1c(OCCCC2CCN(C(=O)OC(C)(C)C)CC2)c2ccccc2n(C)c1=O | 30 | 7.7 | 3400 | 1.1 | < 0.16 | 
8 | CC(C)CCOc1c(C(=O)N(C)Cc2cc(C(F)(F)F)cc(C(F)(F)F)c2)c(=O)n(C)c2ccccc12 | 350 | 260 | > 100000 |  |  | 
9 | CN(Cc1cc(C(F)(F)F)cc(C(F)(F)F)c1)C(=O)c1c(N2CCCC2)c2ccccc2n(C)c1=O |  | 1100 | > 100000 |  |  | 
10 | COc1cc(CN(C)C(=O)c2c(OCCCC3CCN(C(=O)OC(C)(C)C)CC3)c3cccnc3n(C)c2=O)cc(OC)c1 | 130 | 32 | 10000 | 24.1 | 7.3 (≈ 12 µM) | 
11 | COc1cc(CN(C)C(=O)c2c(OCCCC3CCN(C(=O)OC4(C)CC4)CC3)c3cccnc3n(C)c2=O)cc(OC)c1 | 300 | 14 | 18000 | 20 | 16 (≈ 26.4 µM) | 
12 | CCOc1cc(CN(C)C(=O)c2c(OCCCC3CCN(C(=O)OC(C)(C)C)CC3)c3ccccc3n(C)c2=O)cc(OCC)c1 | 380 | 51 | 15000 | 27.5 | < 0.08 | 
13 | CN(Cc1cc(C(F)(F)F)cc(C(F)(F)F)c1)C(=O)c1c(OCCCC2CCCCC2)c2ccccc2n(C)c1=O | 480 | 190 | 14000 |  |  | 
14 | COc1cc(CN(C)C(=O)c2c(OCCCC3CCN(C(=O)OC(C)(C)C)CC3)c3cnccc3n(C)c2=O)cc(OC)c1 | 1600 | 340 | > 100000 | 26 | 33 (≈ 54.2 µM) | 
15 | CN(Cc1cc(C(F)(F)F)cc(C(F)(F)F)c1)C(=O)c1c(N2CCCCC2)c2ccccc2n(C)c1=O | 11000 |  | > 100000 |  |  | 
16 | CN(Cc1cc(C(F)(F)F)cc(C(F)(F)F)c1)C(=O)c1c(OCCCC2CCN(C(=O)OC3(C)CC3)CC2)c2cccnc2n(C)c1=O | 47 | 3 | 850 | 72.1 | < 0.3 | 
17 | CCCOc1c(C(=O)N(C)Cc2cc(C(F)(F)F)cc(C(F)(F)F)c2)c(=O)n(C)c2ccccc12 | 2100 |  | > 100000 |  |  | 
18 | CN(Cc1cc(C(F)(F)F)cc(C(F)(F)F)c1)C(=O)c1c(OCCCc2ccccc2)c2ccccc2n(C)c1=O | 210 | 120 | 14000 |  |  | 
